A selection: hits, their analogues and other compounds. The true share with any hit is near 1.6%.
HNF4A DNA FP = change in binding of human HNF4 alpha to DNA; P41235; HNF4a-FITC DNA binding, fluorescence polarization, 1 h; activity change, % at 10 µM; 360,000 compounds, 0.3% hits; AID 1224865; in the data active = activity change above about 30%, passing the limit was not always enough
Target sequence (P41235 whole entry, looked up): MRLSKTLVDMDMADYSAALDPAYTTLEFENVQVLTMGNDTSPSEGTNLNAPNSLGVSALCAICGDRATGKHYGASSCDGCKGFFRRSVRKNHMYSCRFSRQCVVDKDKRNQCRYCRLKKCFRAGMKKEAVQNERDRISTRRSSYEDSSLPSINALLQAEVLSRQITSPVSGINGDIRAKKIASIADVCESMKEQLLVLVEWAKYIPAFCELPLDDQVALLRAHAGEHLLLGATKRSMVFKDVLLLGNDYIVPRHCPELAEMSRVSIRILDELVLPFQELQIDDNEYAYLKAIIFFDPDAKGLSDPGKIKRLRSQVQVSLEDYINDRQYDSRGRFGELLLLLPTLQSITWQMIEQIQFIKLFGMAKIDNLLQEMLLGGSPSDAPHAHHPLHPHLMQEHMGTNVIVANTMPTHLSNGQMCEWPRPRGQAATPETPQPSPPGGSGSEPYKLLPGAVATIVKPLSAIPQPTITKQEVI
SENP1 FRET inh = inhibitors of human SENP1 SUMO protease catalytic domain. recombinant SENP1 catalytic domain, CyPet-SUMO1-YPet FRET cleavage. inhibition, % at 10 µM. 360,000 compounds, 0.21% hits;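 active = inhibition at least 30% at 10 µM, raw YFP signal under a set limit, fluorescence ratio 0.5 to 1.5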
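Test system: recombinant human SENP1 catalytic domain, His6-tagged / Medium: pH 8 Tris buffer with EDTA, NaCl, BME, BSA, NP40, catalase / Also added: SUMO1 FRET substrate flanked by Cypet and Ypet, 25 nM / Times: 50 min reaction at room temperature / Signal: FRET, CFP and YFP emission / Control set: no-enzyme low control and enzyme-plus-DMSO high control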
CSN deneddyl inh = inhibitors of human CSN-mediated cullin deneddylation; 360,000 compounds, 0.38% hits; inhibition, % at 12.5 µM; Purified CSN, SCF-Nedd8-OG deneddylation, fluorescence polarization; Q92905;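 active = pattern-corrected inhibition above about 35%, with an unprinted fluorescence ratio check between 0.5 and 1.5, limit read from the data, passing the limit was not always enough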
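Assay system: purified human Csn5 enzyme expressed in HEK293T cells; measure: % inhibition; also added: SCFSkp2-Nedd8OG substrate at 10 nM final; technique: fluorescence polarization; times: reaction 90 min, room temperature; medium: Tris buffer pH 7.5, NaCl, DTT, Tween-20, trehalose, ovalbumin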
TPT1 inh = C. albicans TPT1 enzyme inhibition. recombinant caTPT1, FP RNA substrate dephosphorylation. inhibition, % at 5 µM. 300,000 compounds, 0.81% hits. AID 1962;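 active = inhibition above the mean of all tested compounds plus 3 SD, set per screening campaign, cut at about 24% in these data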
Rpn11 block = inhibitors of human proteasome Rpn11; human 26S proteasome, Ub4-pepOG fluorescence polarization; 20S core pre-blocked with epoxomicin; O00487; inhibition, % at 20 µM; 360,000 compounds, 0.59% hits;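 active = inhibition at 20 µM, scaled to each plate's controls, above about 33%, limit read from the data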
CSN deneddyl val = Csn5 (human) deneddylation inhibition, single-concentration validation | shares compounds with CSN deneddyl inh | inhibition, % at 16.6 µM | AID 720654 | 540 compounds, 62% hits | Csn5 deneddylation of SCF-Nedd8OG, fluorescence polarization, 90 min; in the data active = inhibition above about 50%
MMP-2 counter = counter-screen for CSN deneddylation inhibitors: human MMP-2 inhibition; 540 compounds, 33% hits; recombinant MMP-2, FRET substrate fluorescence, 60 min; shares compounds with CSN deneddyl inh; AID 720655; inhibition, % at 16.6 µM;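 active = corrected plate-normalized z-score of 5 or more, or -5 or less, or inhibition of 15% or more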
Thrombin cntr = blocks bovine thrombin in a CSN deneddylation counter-screen; shares compounds with CSN deneddyl inh; bovine thrombin cleavage of Ub4-pepOG, fluorescence polarization; inhibition, % at 16.6 µM; 540 compounds, 49% hits; AID 720656;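 active = inhibition at or above a set limit, with a fluorescence interference ratio between 0.5 and a set maximum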
Hits are given with their value; 0 = inactive; - = not tested or not shown.

SMILES	HNF4A DNA FP	SENP1 FRET inh	CSN deneddyl inh	TPT1 inh	Rpn11 block	CSN deneddyl val	MMP-2 counter	Thrombin cntr
C/C(=N\NC(=O)c1cc(-c2cccc([N+](=O)[O-])c2)n[nH]1)c1ccccc1O	0	0	40	0	0	-	0	0
COc1cc(/C=C2\SC(=S)N(NC(=O)c3cccc(O)c3)C2=O)ccc1O	47	0	50	-	-	96	0	40
Cc1cccc(C)c1-n1nnnc1C1c2ccccc2C(=O)N1CCc1ccc(O)cc1 (centres undefined)	0	0	0	-	-	-	-	-
N=c1oc2ccc(Br)cc2cc1C(=O)NCc1ccc(F)cc1	0	0	0	0	0	-	-	-
COc1ccc(C(=O)C2CCCN(C(=O)c3cccnc3SC)C2)c(C)c1 (centres undefined)	0	0	0	0	0	-	-	-
O=[N+]([O-])c1cc2oc3c(c2c(C=NCc2ccccc2)c1O)CCCC3	0	46	74	0	-	82	0	18
CC(=O)c1cccc(NC(=O)/C=C/c2ccc([N+](=O)[O-])s2)c1	0	0	35	-	0	97	0	0
O=C1/C(=C\c2ccc(O)c(O)c2)SC(=S)N1Cc1ccccc1	68	0	55	-	-	0	0	68
Cc1ccc(-c2cc(C(=O)N/N=C/c3ccc([N+](=O)[O-])o3)c3ccccc3n2)o1	0	0	39	-	0	107	0	0
CCCC[n+]1ccn(-c2nc3ccccc3nc2[N-]S(=O)(=O)c2cccs2)c1	0	0	0	0	0	-	-	-
CCOc1cc(CNn2cnnc2)cc(Cl)c1OCC(=O)NC(C)(C)C	0	0	0	0	0	-	-	-
COc1ccc(N2CCN(C3CCCN(Cc4cccc(C(C)=O)c4)C3)CC2)cc1 (centres undefined)	0	0	0	0	0	-	-	-
Oc1ccc(C2=Nn3c(nnc3-c3ccco3)SC2)cc1O	0	0	38	0	0	-	31	0
O=C(CCl)Nc1nc(-c2ccco2)c(-c2ccco2)s1	0	0	43	0	0	79	0	0
O=C1NN(c2ccccc2)C(=O)/C1=C/c1ccc(-c2ccc(C(=O)O)cc2)o1	0	0	35	0	0	60	0	0
COc1ccc(-c2cc(C(F)(F)F)nc(SCCC(=O)N3CCN(C)CC3)n2)cc1	0	0	0	-	0	-	-	-
O=C1NC(=S)S/C1=C/c1ccc(N2CCOCC2)o1	0	0	118	0	-	100	-25	0
CS(=O)(=O)Nc1cccc(C2=NN(S(C)(=O)=O)C(c3ccccc3)C2)c1 (centres undefined)	0	0	0	0	0	-	-	-
CCC1=[N+](CC(=O)c2ccc(Br)cc2)CCn2c(C)ccc21	0	0	0	0	0	-	-	-
Cc1cccc(C)c1NC(=O)C1C(c2ccc3c(c2)OCO3)=Nc2ccccc2N1C(=O)c1ccccn1 (centres undefined)	0	0	0	-	-	-	-	-
CCSc1ncc(/C=N/Nc2ccccc2)n1C	0	0	0	0	0	-	-	-
Cc1cc(C=C2C(=O)c3ccccc3C2=O)c(C)n1-c1ccccc1	0	0	0	0	0	-	-	-
Cc1ccc(C(=O)O)cc1-c1ccc(/C=C2\SC(=O)N(CC(=O)Nc3ccccc3)C2=O)o1	0	0	0	0	0	-	-	-
O=C(CSc1nnc(-c2ccco2)c(-c2ccco2)n1)c1ccccc1	0	0	37	0	0	98	0	0
CC(O)CNc1ccc(-c2n[nH]c(=O)c3ccccc23)cc1[N+](=O)[O-] (centres undefined)	0	0	0	0	0	-	-	-
SMILES	HNF4A DNA FP	SENP1 FRET inh	CSN deneddyl inh	TPT1 inh	Rpn11 block	CSN deneddyl val	MMP-2 counter	Thrombin cntr
Cc1ccccc1NC(=O)CN1C(=O)S/C(=C\c2ccc(-c3cc(C(=O)O)ccc3C)o2)C1=O	0	0	71	-	0	-	0	0
COc1cc(/C=C/C=C2/CC/C(=C/C=C/c3ccc(O)c(OC)c3)C2=O)ccc1O	0	0	115	-	-	0	-41	52
COC(=O)c1sc2nc(CN3CCN(c4ccc(OC)cc4)CC3)[nH]c(=O)c2c1C	0	0	0	0	0	-	-	-
CCOC(=O)C(C)N1C(=O)S/C(=C\c2ccc(-c3ccccc3C(=O)O)o2)C1=O (centres undefined)	0	0	48	0	0	-	25	0
O=C1C=C(NCc2ccccc2)c2ccccc2C1=O	0	0	72	-	0	77	0	0
Cc1cc(N)c2cc(NC(=O)/C=C/c3ccccc3Cl)ccc2n1	37	0	108	0	136	0	54	0
Fc1cccc(Cc2c(-c3ccco3)nc3c4ccccc4ccn23)c1	0	0	49	-	0	69	0	20
C=CCc1cc(/C=C2/NC(=O)N(CC(=O)OC)C2=O)cc(OC)c1O	0	0	0	0	0	-	-	-
COc1ccc(CN2CCC(C(=O)Nc3ccc(Oc4ccccc4)nc3)CC2)cc1F	0	0	0	0	0	-	-	-
O=C(N/N=C/c1ccc([N+](=O)[O-])o1)c1cc(-c2ccc(-c3ccccc3)cc2)nc2ccccc12	0	0	0	0	0	-	-	-
C#CCN1C(=O)S/C(=C\c2ccc(-c3ccc(C(=O)O)cc3C)o2)C1=O	0	0	39	0	0	-	0	37
CN(CCOc1ccc(Cl)c(Cl)c1)Cc1ccccc1	0	0	0	0	0	-	-	-
Cc1ccccc1NC(=O)c1cccc(C(=O)Nc2ccccc2C)c1	0	0	0	0	0	-	-	-
O=C(/C=C/Nc1ccc(Nc2ccccc2)cc1)c1cccs1	57	0	37	-	-	94	0	0
CC1CCCN(S(=O)(=O)c2ccc(NC(=O)C3CC(=O)N(c4ccccc4)C3)cc2)C1 (centres undefined)	0	0	0	0	0	-	-	-
COc1ccccc1/C=C/C=N/NC(=O)c1ccccn1	0	0	0	0	0	-	-	-
Cc1ccc(/C=C2\SC(=S)N(Cc3ccccc3)C2=O)o1	0	0	115	39	-	108	0	24
Cc1[nH]c(=O)c(C(=O)/C=C/c2ccccc2F)c2c1CCCC2	0	0	0	0	0	-	-	-
Cc1ccc(NC(=O)CN2C(=O)S/C(=C\c3ccc(-c4cccc(C(=O)O)c4C)o3)C2=O)cc1	-	-	-	0	-	-	-	-
COc1ccc(Cl)c2sc(N(CCN(C)C)C(=O)C3=COCCO3)nc12	0	0	0	-	0	-	-	-
CN(C)c1ccc2nc3ccc(=O)cc-3sc2c1	0	0	55	-	0	104	26	0
COc1cc(OC)c(OC)cc1/C=C1\CCC/C(=C\c2cc(OC)c(OC)cc2OC)C1=O	54	0	37	-	-	66	0	43
